Converted amounts (≈) assume the structure as drawn.
Legend:
[1] = Cytotoxicity against human MDM assessed as cell viability after 3 days by Alamar blue dye-based fluorocytometric analysis relative to control; details: 72 h
[2] = system: Mycobacterium tuberculosis; experiment: Antibacterial activity against Mycobacterium tuberculosis H37Rv ATCC 27294T assessed as isoniazid MIC at 128 ug/ml after 7 days by microdilution checkerboard assay; format: functional; details: 168 h
Method in brief: (§1)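 Two-dimensional checkerboard in H37Rv at 10^5 CFU/ml in MB7H9/OADC. Partner drug (amikacin, EtBr, isoniazid, ofloxacin or rifampin) two-fold serially diluted across columns 3-11. Test compound two-fold serially diluted down rows 2-6. Plates incubated 7 days at 37 °C, then MTT added overnight. […] Run in triplicate.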

[3] = system: Mycobacterium tuberculosis; experiment: Antibacterial activity against Mycobacterium tuberculosis H37Rv ATCC 27294T assessed as ethidium bromide MIC at 8 ug/ml after 7 days by microdilution checkerboard assay; format: functional; details: 168 h; method in brief: as §1
[4] = system: Mycobacterium tuberculosis; experiment: Antibacterial activity against Mycobacterium tuberculosis H37Rv ATCC 27294T assessed as ofloxacin MIC at 128 ug/ml after 7 days by microdilution checkerboard assay; format: functional; details: 168 h; method in brief: as §1
[5] = system: Mycobacterium tuberculosis; experiment: Antibacterial activity against Mycobacterium tuberculosis H37Rv ATCC 27294T assessed as ofloxacin MIC at 64 ug/ml after 7 days by microdilution checkerboard assay; format: functional; details: 168 h; method in brief: as §1
[6] = system: Mycobacterium tuberculosis; experiment: Antibacterial activity against Mycobacterium tuberculosis H37Rv ATCC 27294T assessed as ofloxacin MIC at 4 ug/ml after 7 days by microdilution checkerboard assay; format: functional; details: 168 h; method in brief: as §1
[7] = system: Mycobacterium tuberculosis; experiment: Antibacterial activity against Mycobacterium tuberculosis H37Rv ATCC 27294T assessed as ofloxacin MIC at 8 ug/ml after 7 days by microdilution checkerboard assay; format: functional; details: 168 h; method in brief: as §1
[8] = system: Mycobacterium tuberculosis; experiment: Antibacterial activity against Mycobacterium tuberculosis H37Rv ATCC 27294T assessed as ofloxacin MIC at 16 ug/ml after 7 days by microdilution checkerboard assay; format: functional; details: 168 h; method in brief: as §1
[9] = system: Mycobacterium tuberculosis; experiment: Antibacterial activity against Mycobacterium tuberculosis H37Rv ATCC 27294T assessed as amikacin MIC at 32 ug/ml after 7 days by microdilution checkerboard assay; format: functional; details: 168 h; method in brief: as §1
[10] = system: Mycobacterium tuberculosis; experiment: Antibacterial activity against Mycobacterium tuberculosis H37Rv ATCC 27294T assessed as amikacin MIC at 64 ug/ml after 7 days by microdilution checkerboard assay; format: functional; details: 168 h; method in brief: as §1
[11] = system: Mycobacterium tuberculosis; experiment: Modulation factor, ratio of ofloxacin MIC to compound MIC for Mycobacterium tuberculosis H37Rv ATCC 27294T at 128 ug/ml in presence of ofloxacin; format: functional
[12] = system: Mycobacterium tuberculosis; experiment: Modulation factor, ratio of ethidium bromide MIC to compound MIC for Mycobacterium tuberculosis H37Rv ATCC 27294T at 128 ug/ml in presence of ethidium bromide; format: functional
[13] = system: Mycobacterium tuberculosis; experiment: Antibacterial activity against Mycobacterium tuberculosis H37Rv ATCC 27294T assessed as rifampin MIC at 128 ug/ml after 7 days by microdilution checkerboard assay; format: functional; details: 168 h
Method in brief: (§2)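 M. tuberculosis H37Rv grown in MB7H9 + 10% OADC at 37 °C to OD600 0.8; plates inoculated at 10^5 CFU/ml. Rifampicin two-fold serially diluted across columns, test compound two-fold diluted down rows (two-dimensional checkerboard). Sealed, 37 °C for seven days, then MTT added and incubated overnight. MIC read as no colour change. Triplicate.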

[14] = system: Mycobacterium tuberculosis; experiment: Antibacterial activity against Mycobacterium tuberculosis H37Rv ATCC 27294T assessed as rifampin MIC at 2 ug/ml after 7 days by microdilution checkerboard assay; format: functional; details: 168 h; method in brief: as §2
[15] = system: Mycobacterium tuberculosis; experiment: Modulation factor, ratio of isoniazid MIC to compound MIC for Mycobacterium tuberculosis H37Rv ATCC 27294T at 128 ug/ml in presence of isoniazid; format: functional

Molecule CCCSc1nnc(COc2ccccc2C2=NOC(c3ccc(Cl)cc3Cl)C2)n1NC(=O)CCl (stereo not given) has an IC50 [1] of 28.7 µg/mL (≈ 51.7 µM), an MIC [2] of 0.00156 µg/mL and an MIC [3] of 12.5 µg/mL. It also gave an MIC [4] of 0.625 µg/mL, an MIC [5] of 1 µg/mL and an MIC [6] of 2 µg/mL. It also gave an MIC [7] of 1 µg/mL, an MIC [8] of 1 µg/mL and an MIC [9] of 1 µg/mL. The MIC [10] was 1 µg/mL, the Ratio [11] was 32 and the Ratio [12] was 32. It also gave an MIC [13] of 0.0156 µg/mL, an MIC [14] of 0.5 µg/mL and a Ratio [15] of 64.
